Experiments:
A549 [1] = test: Antiproliferative activity against human A549 cells at 30 uM after 24 to 72 hrs by CCK-8 assay; assay type: functional
Procedure, shortened: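 Time course in A549 cells seeded 5 × 10³ cells/well. Compounds tested at 1, 3, 10 and 30 […] for the periods shown, with final DMSO < 0.1%. Viability by CCK-8 (2 h, OD 490 nm). Mean ± S.D. of three experiments done in triplicate, one-way ANOVA against 24 h and 48 h.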

A549 [2] = test: Antiproliferative activity against human A549 cells after 48 hrs by CCK-8 assay; assay type: functional, cell-based; conditions: A549, 48 h
Procedure, shortened: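 A549 cells in RPMI1640 with 10% newborn calf serum and 1% penicillin-streptomycin at 37 °C, 5% CO2. Seeded 5 × 10³ cells/well, compounds added after 12 h from DMSO stocks diluted in medium (final DMSO < 0.1% v/v). After 48 h, CCK-8 added for 2 h and OD read at 490 nm. IC50 by Probit regression of inhibition ratio against concentration. At least three experiments.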

Row | IC50 (A549 [2]) [µM] | Structure (SMILES) | inhibition at 30 µM (A549 [1]) [%]
1 | > 30 | Brc1ccccc1CN(Cc1ccccc1Br)C1CCCCC1 | 9.39
2 | > 30 | Brc1ccccc1CN(Cc1ccccc1Br)c1ccccc1 | 
3 | > 30 | CC(C)(C)N(Cc1ccccc1Br)Cc1ccccc1Br | 

— ChEMBL document CHEMBL3232953, “Synthesis, characterization and anti-proliferative activity of heterocyclic hypervalent organoantimony compounds” (Eur J Med Chem, 2014)
